# From ChEMBL document CHEMBL4811218, “Discovery and optimization of withangulatin A derivatives as novel glutaminase 1 inhibitors for the treatment of triple-negative breast cancer” (Eur J Med Chem, 2021)
# How the values were obtained:
# MDA-MB-231 [1] = experiment: Antiproliferative activity against human MDA-MB-231 cells after 24 hrs by MTT assay; format: functional, cell-based; conditions: MDA-MB-231, 24 h
# [2] = biological target: T1, Glutaminase kidney isoform, mitochondrial (Homo sapiens) (UniProt O94925); experiment: Inhibition of human GLS1 at 10 uM relative to control
# T1 sequence (whole entry): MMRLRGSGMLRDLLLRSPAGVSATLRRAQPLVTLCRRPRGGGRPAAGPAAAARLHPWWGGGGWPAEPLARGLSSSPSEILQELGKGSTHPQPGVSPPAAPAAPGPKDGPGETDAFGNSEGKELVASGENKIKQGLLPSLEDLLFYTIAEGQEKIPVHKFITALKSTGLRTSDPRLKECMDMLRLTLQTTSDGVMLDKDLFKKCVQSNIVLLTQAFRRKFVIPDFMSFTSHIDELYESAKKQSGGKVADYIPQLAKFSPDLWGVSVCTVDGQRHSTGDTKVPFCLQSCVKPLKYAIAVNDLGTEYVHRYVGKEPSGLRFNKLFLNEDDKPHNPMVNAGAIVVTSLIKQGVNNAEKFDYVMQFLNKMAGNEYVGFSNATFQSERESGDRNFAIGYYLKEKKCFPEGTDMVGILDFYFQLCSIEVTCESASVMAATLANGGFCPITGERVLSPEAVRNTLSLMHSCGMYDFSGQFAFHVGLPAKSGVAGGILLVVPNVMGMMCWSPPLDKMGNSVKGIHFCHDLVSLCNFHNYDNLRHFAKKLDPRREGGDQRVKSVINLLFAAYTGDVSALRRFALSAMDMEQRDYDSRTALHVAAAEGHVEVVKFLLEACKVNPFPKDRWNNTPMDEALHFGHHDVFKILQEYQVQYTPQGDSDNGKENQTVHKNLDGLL
# Outline: (§1)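 Human GLS1 hydrolase activity measured with a commercial GLS1 inhibitor screening kit, following the manufacturer's protocol. Single-point screening was run at 10 μM.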
# MDA-MB-231 [3] = experiment: Antiproliferative activity against human MDA-MB-231 cells after 24 hrs by MTT assay relative to control; format: functional
# Outline: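 MDA-MB-231 cells kept in DMEM with 10% FBS at 37°C, 5% CO2. Seeded at 5×10^3 cells/well and left 24 h, then exposed to compounds at 0.078-10 µM for 24 h. 0.1% DMSO served as the vehicle control. MTT added for 4 h, formazan dissolved in DMSO, absorbance read at 570 nm. IC50 derived. Each run in triplicate, repeated at least three times.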
# [4] = biological target: T2, Glutaminase kidney isoform, mitochondrial (Homo sapiens, UniProt O94925); experiment: Inhibition of human GLS1; outline: as §1
# T2 sequence (O94925 whole entry): T1 sequence (whole entry)
SMILES,IC50 (MDA-MB-231 [1]) [µM],inhibition [2] [%],IC50 [4] [µM],inhibition (INH) (MDA-MB-231 [3]) [%]
CC(=O)O[C@H]1C=C([C@H](C)[C@H]2CC(C)=C(C)C(=O)O2)[C@@]2(C)CC[C@H]3[C@@H](C[C@H]4O[C@]45[C@@H](OC(=O)CCCC(=O)O)C=CC(=O)[C@]35C)[C@@]12O,> 50,< 50,–,–
CC(=O)O[C@H]1C=C([C@H](C)[C@H]2CC(C)=C(C)C(=O)O2)[C@@]2(C)CC[C@H]3[C@@H](C[C@H]4O[C@]45[C@@H](O)C=CC(=O)[C@]35C)[C@@]12O,6.34,41.4,18.2,74.7
CC(=O)O[C@H]1C=C([C@H](C)[C@H]2CC(C)=C(C)C(=O)O2)[C@@]2(C)CC[C@H]3[C@@H](C[C@H]4O[C@]45[C@@H](OC(=O)/C=C/C(=O)O)C=CC(=O)[C@]35C)[C@@]12O,> 50,< 50,–,–
CC(=O)O[C@H]1C=C([C@H](C)[C@H]2CC(C)=C(C)C(=O)O2)[C@@]2(C)CC[C@H]3[C@@H](C[C@H]4O[C@]45[C@@H](OC(=O)CCCC(=O)Nc4nncs4)C=CC(=O)[C@]35C)[C@@]12O,2.17,< 50,–,71.6
CC(=O)O[C@H]1C=C([C@H](C)[C@H]2CC(C)=C(C)C(=O)O2)[C@@]2(C)CC[C@H]3[C@@H](C[C@H]4O[C@]45[C@@H](OC(=O)CCCC(=O)Nc4ccc(N6CCOCC6)c(F)c4)C(Nc4ccc(N6CCOCC6)c(F)c4)CC(=O)[C@]35C)[C@@]12O (stereo partly specified),> 50,< 50,–,0
COc1ccc(NC(=O)CCCC(=O)O[C@H]2C(Nc3ccc(OC)cc3)CC(=O)[C@]3(C)[C@H]4CC[C@]5(C)C([C@H](C)[C@H]6CC(C)=C(C)C(=O)O6)=C[C@H](OC(C)=O)[C@]5(O)[C@@H]4C[C@H]4O[C@@]423)cc1 (stereo partly specified),> 50,< 50,–,0
O=C(Cc1ccccc1)Nc1nnc(CCSCCc2nnc(NC(=O)Cc3ccccc3)s2)s1,9.08,–,–,68.5
CC(=O)O[C@H]1C=C([C@H](C)[C@H]2CC(C)=C(C)C(=O)O2)[C@@]2(C)CC[C@H]3[C@@H](C[C@H]4O[C@]45[C@@H](OC(=O)CCC(=O)Nc4nncs4)C=CC(=O)[C@]35C)[C@@]12O,8.07,< 50,–,77.5
COc1ccc(NC(=O)/C=C/C(=O)O[C@H]2C(Nc3ccc(OC)cc3)CC(=O)[C@]3(C)[C@H]4CC[C@]5(C)C([C@H](C)[C@H]6CC(C)=C(C)C(=O)O6)=C[C@H](OC(C)=O)[C@]5(O)[C@@H]4C[C@H]4O[C@@]423)cc1 (stereo partly specified),> 50,< 50,–,0
CC(=O)O[C@H]1C=C([C@H](C)[C@H]2CC(C)=C(C)C(=O)O2)[C@@]2(C)CC[C@H]3[C@@H](C[C@H]4O[C@]45[C@@H](OC(=O)CCC(=O)O)C=CC(=O)[C@]35C)[C@@]12O,> 50,< 50,–,–
COc1ccc(NC(=O)CCC(=O)O[C@H]2C(Nc3ccc(OC)cc3)CC(=O)[C@]3(C)[C@H]4CC[C@]5(C)C([C@H](C)[C@H]6CC(C)=C(C)C(=O)O6)=C[C@H](OC(C)=O)[C@]5(O)[C@@H]4C[C@H]4O[C@@]423)cc1 (stereo partly specified),> 50,< 50,–,0
CC(=O)O[C@H]1C=C([C@H](C)[C@H]2CC(C)=C(C)C(=O)O2)[C@@]2(C)CC[C@H]3[C@@H](C[C@H]4O[C@]45[C@@H](OC(=O)/C=C/C(=O)Nc4nc6ccccc6s4)C=CC(=O)[C@]35C)[C@@]12O,> 50,< 50,–,0
CC(=O)O[C@H]1C=C([C@H](C)[C@H]2CC(C)=C(C)C(=O)O2)[C@@]2(C)CC[C@H]3[C@@H](C[C@H]4O[C@]45[C@@H](OC(=O)CCC(=O)Nc4nc6ccccc6s4)C=CC(=O)[C@]35C)[C@@]12O,3.5,< 50,–,79.5

# Compounds with a lower IC50 (MDA-MB-231 [1]), results first:
IC50 (MDA-MB-231 [1]) [µM],inhibition [2] [%],IC50 [4] [µM],SMILES,inhibition (INH) (MDA-MB-231 [3]) [%]
2.06,< 50,–,CC(=O)O[C@H]1C=C([C@H](C)[C@H]2CC(C)=C(C)C(=O)O2)[C@@]2(C)CC[C@H]3[C@@H](C[C@H]4O[C@]45[C@@H](OC(=O)CCC(=O)Nc4nccs4)C=CC(=O)[C@]35C)[C@@]12O,79.6
1.87,< 50,–,CC(=O)O[C@H]1C=C([C@H](C)[C@H]2CC(C)=C(C)C(=O)O2)[C@@]2(C)CC[C@H]3[C@@H](C[C@H]4O[C@]45[C@@H](OC(=O)CCC(=O)Nc4ccc(F)cc4)C=CC(=O)[C@]35C)[C@@]12O,80.4
1.83,< 50,–,CC(=O)O[C@H]1C=C([C@H](C)[C@H]2CC(C)=C(C)C(=O)O2)[C@@]2(C)CC[C@H]3[C@@H](C[C@H]4O[C@]45[C@@H](OC(=O)/C=C/C(=O)Nc4nccs4)C=CC(=O)[C@]35C)[C@@]12O,88.4
1.66,53.5,–,CC(=O)O[C@H]1C=C([C@H](C)[C@H]2CC(C)=C(C)C(=O)O2)[C@@]2(C)CC[C@H]3[C@@H](C[C@H]4O[C@]45[C@@H](OC(=O)CCC(=O)Nc4ccc(N6CCOCC6)c(F)c4)C=CC(=O)[C@]35C)[C@@]12O,80.9
1.62,< 50,–,CC(=O)O[C@H]1C=C([C@H](C)[C@H]2CC(C)=C(C)C(=O)O2)[C@@]2(C)CC[C@H]3[C@@H](C[C@H]4O[C@]45[C@@H](OC(=O)CCC(=O)Nc4ccc(N(C)C)cc4)C=CC(=O)[C@]35C)[C@@]12O,83.3
1.56,< 50,–,CC(=O)O[C@H]1C=C([C@H](C)[C@H]2CC(C)=C(C)C(=O)O2)[C@@]2(C)CC[C@H]3[C@@H](C[C@H]4O[C@]45[C@@H](OC(=O)/C=C/C(=O)Nc4ccc(N(C)C)cc4)C=CC(=O)[C@]35C)[C@@]12O,72.1
1.38,52.4,–,CC(=O)O[C@H]1C=C([C@H](C)[C@H]2CC(C)=C(C)C(=O)O2)[C@@]2(C)CC[C@H]3[C@@H](C[C@H]4O[C@]45[C@@H](OC(=O)/C=C/C(=O)Nc4ccc(N6CCOCC6)c(F)c4)C=CC(=O)[C@]35C)[C@@]12O,90.8
1.32,< 50,–,CC(=O)O[C@H]1C=C([C@H](C)[C@H]2CC(C)=C(C)C(=O)O2)[C@@]2(C)CC[C@H]3[C@@H](C[C@H]4O[C@]45[C@@H](OC(=O)/C=C/C(=O)Nc4ccc(F)cc4)C=CC(=O)[C@]35C)[C@@]12O,88.9
1.07,51.8,–,CC(=O)O[C@H]1C=C([C@H](C)[C@H]2CC(C)=C(C)C(=O)O2)[C@@]2(C)CC[C@H]3[C@@H](C[C@H]4O[C@]45[C@@H](OC(=O)CCCC(=O)Nc4ccc(N(C)C)cc4)C=CC(=O)[C@]35C)[C@@]12O,92.6
1.02,< 50,–,COc1ccc(NC(=O)CCC(=O)O[C@H]2C=CC(=O)[C@]3(C)[C@H]4CC[C@]5(C)C([C@H](C)[C@H]6CC(C)=C(C)C(=O)O6)=C[C@H](OC(C)=O)[C@]5(O)[C@@H]4C[C@H]4O[C@]243)cc1,82.9
1,< 50,–,CC(=O)O[C@H]1C=C([C@H](C)[C@H]2CC(C)=C(C)C(=O)O2)[C@@]2(C)CC[C@H]3[C@@H](C[C@H]4O[C@]45[C@@H](OC(=O)CCCC(=O)Nc4nccs4)C=CC(=O)[C@]35C)[C@@]12O,84.8
0.79,51.6,–,COc1ccc(NC(=O)/C=C/C(=O)O[C@H]2C=CC(=O)[C@]3(C)[C@H]4CC[C@]5(C)C([C@H](C)[C@H]6CC(C)=C(C)C(=O)O6)=C[C@H](OC(C)=O)[C@]5(O)[C@@H]4C[C@H]4O[C@]243)cc1,94.1
0.67,< 50,–,CC(=O)O[C@H]1C=C([C@H](C)[C@H]2CC(C)=C(C)C(=O)O2)[C@@]2(C)CC[C@H]3[C@@H](C[C@H]4O[C@]45[C@@H](OC(=O)CCCC(=O)Nc4nc6ccccc6s4)C=CC(=O)[C@]35C)[C@@]12O,94.1
0.49,< 50,–,CC(=O)O[C@H]1C=C([C@H](C)[C@H]2CC(C)=C(C)C(=O)O2)[C@@]2(C)CC[C@H]3[C@@H](C[C@H]4O[C@]45[C@@H](OC(=O)CCCC(=O)Nc4ccc(F)cc4)C=CC(=O)[C@]35C)[C@@]12O,95.4
0.44,56.3,–,COc1ccc(NC(=O)CCCC(=O)O[C@H]2C=CC(=O)[C@]3(C)[C@H]4CC[C@]5(C)C([C@H](C)[C@H]6CC(C)=C(C)C(=O)O6)=C[C@H](OC(C)=O)[C@]5(O)[C@@H]4C[C@H]4O[C@]243)cc1,92.9
